We go through twelve molecules from ChEMBL document CHEMBL2331233, “Rational design, efficient syntheses and biological evaluation of N,N'-symmetrically bis-substituted butylimidazole analogs as a new class of potent Angiotensin II receptor blockers” (Eur J Med Chem, 2013).

One may read the IC50 as the concentration needed to halve the response being measured. Read a high IC50 as weaker potency. As a reminder, the pA2 is the negative logarithm of the molar antagonist concentration that doubles the agonist concentration needed for the same response.

Experiment [1] addresses T1, Type-1 angiotensin II receptor (Homo sapiens, UniProt P30556).
T1 sequence (P30556 whole entry): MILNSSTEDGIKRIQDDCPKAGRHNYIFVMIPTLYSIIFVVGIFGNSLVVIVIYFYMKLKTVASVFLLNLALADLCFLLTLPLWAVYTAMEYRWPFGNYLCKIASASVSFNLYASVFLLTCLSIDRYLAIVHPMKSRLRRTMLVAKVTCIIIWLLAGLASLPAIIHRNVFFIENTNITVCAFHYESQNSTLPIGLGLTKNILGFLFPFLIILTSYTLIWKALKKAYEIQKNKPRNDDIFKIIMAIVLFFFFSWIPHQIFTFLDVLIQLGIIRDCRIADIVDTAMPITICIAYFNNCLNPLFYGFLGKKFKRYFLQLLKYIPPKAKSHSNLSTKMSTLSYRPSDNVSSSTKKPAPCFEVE
Description: Displacement of [125I-Sar1-Ile8]-ANG2 from human Angiotensin 2 type-1 receptor expressed in HEK293 cells after 1 hr by gamma counting analysis. It is filed as cell-based. The essentials:
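Membranes from HEK 293 cells stably transfected with human AT1 receptor (Geneticin 700 µg/mL selection) incubated in buffer B (50 mM Tris–HCl, 1 mM EDTA, 10 mM MgCl2, 0.2% BSA, bacitracin, aprotinin, pH 7.4) with 100,000–120,000 cpm radioligand and increasing analog concentrations, 1 h, 24 °C; GF/C filtration. Nonspecific binding with 1000 nM [Sar1-Ile8]ANGII. One-site nonlinear fit gives -log IC50; 2–4 experiments.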
In general terms: Displacement assays read how much labelled ligand stays bound in the presence of the test substance.

A short description of experiment [2]: Antagonist activity at Angiotensin 2 type-1 receptor in Wistar rat uterus assessed as suppression of ANG2-induced contraction.

For `CCCCc1c(Br)[n+](Cc2ccc(-c3ccccc3-c3nn[nH]n3)cc2)cn1Cc1ccc(-c2ccccc2-c2nn[nH]n2)cc1`, the concentration for half-maximal inhibition (IC50) in experiment [1] is 0.708 µM.
With `CCCCc1c[n+](Cc2ccc(-c3ccccc3-c3nn[n-]n3)cc2)cn1Cc1ccc(-c2ccccc2-c2nn[n-]n2)cc1.[Br-].[Na+].[Na+]`, the pA2 in experiment [2] stood at 8.45. In addition, the concentration for half-maximal inhibition (IC50) in experiment [1] was 0.00288 µM.
`CCCCc1n(Cc2ccc(-c3ccccc3-c3nn[nH]n3)cc2)cc[n+]1Cc1ccc(-c2ccccc2-c2nn[nH]n2)cc1` showed a 50% inhibitory concentration (IC50) in experiment [1] of 1.7 µM.
In the case of `CCCCc1c[n+](Cc2ccc(-c3ccccc3-c3nn[n-]n3)cc2)cn1Cc1ccc(-c2ccccc2-c2nn[nH]n2)cc1`, the IC50 in experiment [1] was 0.000912 µM.
As for `CCCCc1c[n+](Cc2ccc(-c3ccccc3C(=O)O)cc2)cn1Cc1ccc(-c2ccccc2C(=O)O)cc1`, in experiment [1], the half-inhibitory concentration (IC50) was 0.331 µM.
`CCCCc1c[n+](Cc2ccc(-c3ccccc3C(=O)O)cc2)c(CO)n1Cc1ccc(-c2ccccc2C(=O)O)cc1`: the half-inhibitory concentration (IC50) in experiment [1] was 0.501 µM.
Still for that read-out and setting: the result for `CCCCc1c(Cl)[n+](Cc2ccc(-c3ccccc3-c3nn[nH]n3)cc2)cn1Cc1ccc(-c2ccccc2-c2nn[nH]n2)cc1` reads 0.832 µM.
`CCCCc1c(Cl)[n+](Cc2ccc(-c3ccccc3-c3nn[nH]n3)cc2)c(CO)n1Cc1ccc(-c2ccccc2-c2nn[nH]n2)cc1` gave a 50% inhibitory concentration (IC50) in experiment [1] of 6.46 µM.
Take `CCCCc1c[n+](Cc2ccc(-c3ccccc3-c3nn[nH]n3)cc2)c(CO)n1Cc1ccc(-c2ccccc2-c2nn[nH]n2)cc1.[Br-]`: the pA2 in experiment [2] was 8.58. Besides, the half-inhibitory concentration (IC50) in experiment [1] is 0.00427 µM.
For the molecule `CCCCc1c[n+](Cc2ccc(-c3ccccc3-c3nn[nH]n3)cc2)cn1Cc1ccc(-c2ccccc2-c2nn[nH]n2)cc1`, in experiment [1], the IC50 was 0.000347 µM.
Same read-out and setting: the result for `CCCCc1n(Cc2ccc(-c3ccccc3-c3nn[nH]n3)cc2)c(CO)c(Cl)[n+]1Cc1ccc(-c2ccccc2-c2nn[nH]n2)cc1` reads 0.417 µM.
On to `CCCCc1c(Br)[n+](Cc2ccc(-c3ccccc3-c3nn[nH]n3)cc2)c(CO)n1Cc1ccc(-c2ccccc2-c2nn[nH]n2)cc1.[Br-]`, for which the pA2 in experiment [2] is 7.13. Also, in experiment [1], the half-maximal inhibitory concentration (IC50) was 0.0427 µM.
